TNF death inh: TNF-alpha cell death inhibition in Jurkat FADD-/- cells; Jurkat FADD-/- TNF necroptosis rescue, ATP luminescence, 24 h; 0 = TNF only, 100 = no-TNF cells; activation (protection from cell death), % at 10 µM; actives 0.068% (n = 220,000);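 active = activation, meaning protection from cell death, of at least 50% relative to plate controls; inactive = activation below 50%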;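 note: necroptosis triggered by 40 ng/mL TNF-alpha added together with compound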
Runt-SMMHC FRET: inhibitors of human RUNX1 Runt domain binding to CBFb-SMMHC; Q01196+Q13951; actives 0.74% (n = 220,000); AID 1434; inhibition, % at 20 µM; Cerulean-Runt/Venus-CBFb-SMMHC FRET ratio 530/480, 1 h;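 active = mean inhibition across duplicate retests at 20 µM reaching about 50%, limit read from the data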;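 note: 0% = DMSO wells and 100% = wells with excess untagged CBFb-SMMHC; inhibitors lower the FRET ratio by blocking Runt binding to CBFb-SMMHC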
Target sequence (Q01196 whole entry, looked up, the tested form may be a part): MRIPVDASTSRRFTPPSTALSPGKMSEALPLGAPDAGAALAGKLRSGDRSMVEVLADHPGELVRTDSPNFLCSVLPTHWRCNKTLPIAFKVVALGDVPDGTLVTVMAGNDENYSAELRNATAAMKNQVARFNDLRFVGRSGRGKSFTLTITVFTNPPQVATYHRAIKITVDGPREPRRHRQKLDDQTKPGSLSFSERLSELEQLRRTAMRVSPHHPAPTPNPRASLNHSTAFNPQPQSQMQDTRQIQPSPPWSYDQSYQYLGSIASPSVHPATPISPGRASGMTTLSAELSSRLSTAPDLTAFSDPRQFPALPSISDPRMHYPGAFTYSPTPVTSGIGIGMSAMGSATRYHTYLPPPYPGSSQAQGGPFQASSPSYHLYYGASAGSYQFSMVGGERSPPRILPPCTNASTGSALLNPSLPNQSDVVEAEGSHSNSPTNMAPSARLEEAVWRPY
Target sequence (Q13951 whole entry, looked up, the tested form may be a part): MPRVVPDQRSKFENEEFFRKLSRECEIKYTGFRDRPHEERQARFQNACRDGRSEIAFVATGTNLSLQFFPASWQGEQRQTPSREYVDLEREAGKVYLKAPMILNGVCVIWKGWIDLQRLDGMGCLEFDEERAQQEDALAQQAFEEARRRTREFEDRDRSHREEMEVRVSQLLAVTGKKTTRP
Hck Nef HTS: inhibitors of human Hck kinase activated by Nef; Recombinant Hck-YEEI plus Nef, Z-Lyte FRET kinase assay; actives 0.68% (n = 220,000); inhibition, % at 20 µM; P08631;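 active = Hck-Nef kinase inhibition above about 50%, limit read from the data; inactive = inhibition below that limit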;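 note: 0% = DMSO with Hck plus Nef and 100% = Hck alone without Nef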
RanGTP-Imp inh: inhibitors of RanGTP-importin-beta interaction, primary screen, biochemical, FRET, CFP-Ran, YFP-importin-beta, homogeneous. cell-free CFP-Ran/YFP-importin-beta FRET ratio. inhibition, % (test concentration not listed). actives 1.1% (n = 300,000). AID 2216;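 active = more than half of the replicate wells show a fall in the fluorescence ratio signal beyond about 16%, limit read from the data, passing the limit was not always enough; inconclusive = exactly half of the replicate wells pass the set limit; inactive = fewer than half of replicates pass the limit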;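 note: 0% = DMSO wells and 100% = Ran loaded with GDP instead of GTP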
L929 necroptosis: L929 zVAD cell death inhibition | L929 zVAD necroptosis rescue, ATP luminescence, 24 h; with zVAD 60 µM | viability rescue, % at 10 µM | actives 0.38% (n = 220,000);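 active = activation, scaled between plate controls, above about 75%, limit read from the data; inactive = activation under that limit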;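 note: 0% = zVAD with DMSO and 100% = DMSO alone without zVAD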
Runt-CBFb FRET: Runt domain-CBFb interaction inhibition; Q01196+Q13951; actives 0.46% (n = 220,000); Cerulean-Runt/Venus-CBFb FRET ratio 530/480, 1 h; inhibition, % at 20 µM; AID 1496;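 active = inhibition over about 50% at 20 µM in the single-dose screen, limit read from the data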;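 note: 0% = DMSO wells and 100% = excess unlabeled CBFb competitor control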
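Schedule: protein complex preformed 1 h, compound exposure 1 h, room temperature, dark; test system: Cerulean-labeled Runt domain protein; amount: 100 nM per protein; buffer or medium: Tris 50 mM pH 7.5, KCl, K2SO4, 0.01% BSA; read-out: loss of energy transfer signal; detection: FRET fluorescence; controls: 5 µM unlabeled CBFb as full-inhibition high control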
zVAD death conf: confirmed blocker of zVAD induced death in L929 cells. shares compounds with L929 necroptosis. L929 zVAD-induced necroptosis rescue, ATP luminescence, 24 h. AID 463117. actives 16% (n = 760). activation (protection from necroptosis), % at 10 µM;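 active = mean protection from necroptosis of at least 50% over duplicate tests; inactive = mean protection below 50%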;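 note: 0% = cells with zVAD alone and 100% = vehicle cells without zVAD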
Active calls of the source: *. Rows were chosen to be rich in hits. Some 2.1% of all compounds tested hit in one or more screens of this group.

Results for CCN1CCN(Cc2ccc(NC(=O)c3ccc(C)c(NC(=O)c4nccn4C)c3)cc2C(F)(F)F)CC1 ?
TNF death inh: 10.2; Runt-SMMHC FRET: 3.7; Hck Nef HTS: 16.5; RanGTP-Imp inh: 2.9; L929 necroptosis: 74.4; Runt-CBFb FRET: 2.2

What do the screens show for `O=S(=O)(O)c1cccc2c(N=Nc3ccc(O)c4ncccc34)cccc12`?
RanGTP-Imp inh: 16.2*

Results for COc1ccc(CNC(=O)C(C#N)c2nc3ccccc3nc2N2CCCC2)cc1 (stereo unspecified) ?
TNF death inh: -1.3; Runt-SMMHC FRET: 47.7; Hck Nef HTS: -0.5; RanGTP-Imp inh: inconclusive; L929 necroptosis: -0.1; Runt-CBFb FRET: 9.4

Results for Cc1cc(C(=O)COc2ccc3ccc(=O)oc3c2)c(C)n1C ?
TNF death inh: -1.7; Runt-SMMHC FRET: 7.1; Hck Nef HTS: -0.3; RanGTP-Imp inh: 0.0; L929 necroptosis: 0.8; Runt-CBFb FRET: 6.1

Results for CC(C)(C)c1ccc(C(=O)Nc2ccc(S(N)(=O)=O)cc2)cc1 ?
TNF death inh: 0.1; Runt-SMMHC FRET: -2.7; Hck Nef HTS: 19.5; RanGTP-Imp inh: -3.0; L929 necroptosis: 83.2*; Runt-CBFb FRET: 0.0; zVAD death conf: 34.2

Results for COc1cc(/C=C2\Oc3cc(O)ccc3C2=O)ccc1O ?
TNF death inh: -2.8; Runt-SMMHC FRET: 78.5*; Hck Nef HTS: -33.0; RanGTP-Imp inh: 2.4; L929 necroptosis: 75.5*; Runt-CBFb FRET: 11.1; zVAD death conf: 26.5

Results for O=c1c2ccccc2nc(-c2ccc(F)cc2)n1NCc1ccccc1O ?
TNF death inh: -0.3; Runt-SMMHC FRET: -2.5; Hck Nef HTS: 30.2; RanGTP-Imp inh: 0.7; L929 necroptosis: 1.3; Runt-CBFb FRET: 0.8

Results for COc1ccc2c(c1)S/C(=C\C(=O)c1ccncc1)N2C ?
TNF death inh: -13.2; Runt-SMMHC FRET: -33.0; Hck Nef HTS: -1.7; RanGTP-Imp inh: 1.2; L929 necroptosis: -0.3; Runt-CBFb FRET: 44.7

What do the screens show for `Cc1cn(-c2cc(C(=O)Nc3ccc(C)c(NC(=O)N4CCNC4=O)c3)cc(C(F)(F)F)c2)cn1`?
TNF death inh: 1.2; Runt-SMMHC FRET: 1.8; Hck Nef HTS: 44.3; RanGTP-Imp inh: inconclusive; L929 necroptosis: 79.3*; Runt-CBFb FRET: 0.5; zVAD death conf: 51.2*

How did COc1ccc(N=Cc2c(O)n(-c3ccc(OC)cc3)c(=O)c3ccccc23)cc1 do in these assays?
TNF death inh: 0.4; Runt-SMMHC FRET: 90.0*; Hck Nef HTS: 32.1; RanGTP-Imp inh: 5.0; L929 necroptosis: -3.0; Runt-CBFb FRET: 3.4

What do the screens show for `O=S(=O)(CC(CN1CCCCC1)N1CCCCC1)c1ccc2ccccc2c1` (stereo unspecified)?
TNF death inh: -4.7; Runt-SMMHC FRET: 4.8; Hck Nef HTS: 11.7; RanGTP-Imp inh: -1.8; L929 necroptosis: 76.5*; Runt-CBFb FRET: 0.5; zVAD death conf: 1.7

What do the screens show for `Cc1c2ccccc2nc2c(F)c(NCCO)c(F)c(F)c12`?
TNF death inh: -1.8; Runt-SMMHC FRET: 3.1; Hck Nef HTS: -1.5; RanGTP-Imp inh: -9.8; L929 necroptosis: 1.1; Runt-CBFb FRET: 2.4

Results for COc1ccc(NC(=O)C2CC3CCC2C3)c(OC)c1 (stereo unspecified) ?
RanGTP-Imp inh: -3.6

Results for CCOC(=O)c1c(/N=C/c2ccc(O)cc2O)sc2c1CCC2 ?
TNF death inh: 1.2; Runt-SMMHC FRET: 55.8*; Hck Nef HTS: 2.5; RanGTP-Imp inh: 7.2; L929 necroptosis: 2.1; Runt-CBFb FRET: 22.9

Results for COCCNC(=O)NC(=O)CN1CCN(C(c2ccccc2)c2ccccc2)CC1 ?
TNF death inh: -0.8; Runt-SMMHC FRET: -0.5; Hck Nef HTS: 9.6; RanGTP-Imp inh: -2.2; L929 necroptosis: -0.5; Runt-CBFb FRET: -2.5

Results for Oc1ccccc1N=Cc1c(O)ccc2oc3c(c12)CCCC3 ?
TNF death inh: -21.8; Runt-SMMHC FRET: -25.7; Hck Nef HTS: -78.3; RanGTP-Imp inh: -2.3; L929 necroptosis: 75.2*; Runt-CBFb FRET: -14.1; zVAD death conf: 2.2

How did N#C/C(=C\c1cccs1)C(=O)Nc1ccccn1 do in these assays?
TNF death inh: -0.1; Runt-SMMHC FRET: -17.7; Hck Nef HTS: 15.6; RanGTP-Imp inh: 26.1*; L929 necroptosis: 2.0; Runt-CBFb FRET: -3.6

Results for Cc1ccc(S(=O)(=O)c2cc3c(=O)n4ccccc4nc3n(CC3CCCO3)c2=N)cc1 (stereo unspecified) ?
TNF death inh: -1.2; Hck Nef HTS: 4.2; L929 necroptosis: -0.2

What do the screens show for `COc1ccc(NS(=O)(=O)c2cc(NC(=O)Cn3cnc4c3c(=O)n(C)c(=O)n4C)ccc2C)cc1`?
TNF death inh: 2.1; Runt-SMMHC FRET: -3.3; Hck Nef HTS: -11.7; RanGTP-Imp inh: 0.9; L929 necroptosis: 0.4; Runt-CBFb FRET: 0.8

How did CC(C)[C@H]1CN(C)CCN1Cc1cn(C)nc1-c1cccc(Cl)c1 do in these assays?
TNF death inh: 4.1; Runt-SMMHC FRET: 2.9; Hck Nef HTS: 5.7; RanGTP-Imp inh: -2.9; L929 necroptosis: -0.9; Runt-CBFb FRET: -2.2

What do the screens show for `COC(=O)C1C/C(=N/NS(=O)(=O)c2ccc(C)cc2)CS1` (stereo unspecified)?
RanGTP-Imp inh: 2.4

What do the screens show for `Cc1ccc(C(=O)Nc2cccc(C(F)(F)F)c2)cc1Nc1cnccn1`?
TNF death inh: -0.1; Runt-SMMHC FRET: 1.4; Hck Nef HTS: 23.6; RanGTP-Imp inh: 3.9; L929 necroptosis: 81.9*; Runt-CBFb FRET: -0.7; zVAD death conf: 70.3*

Results for Cc1ccc(C(=O)Nc2cccc(C(F)(F)F)c2)cc1NC(=O)c1nccn1C ?
TNF death inh: 3.9; Runt-SMMHC FRET: -5.0; Hck Nef HTS: 40.1; RanGTP-Imp inh: 2.1; L929 necroptosis: 81.8*; Runt-CBFb FRET: -2.7; zVAD death conf: 10.2

Results for CCOc1ccccc1NC(=O)c1cc2ccccc2oc1=O ?
RanGTP-Imp inh: 4.2

How did Cc1ccc2nc3c(cc(C(=O)NCc4cccnc4)c(=N)n3C(C)C)c(=O)n2c1 do in these assays?
Runt-SMMHC FRET: 38.6; Runt-CBFb FRET: 13.0

Results for COC(=O)C1=CN(CCCN2CCCC2=O)C=C(C(=O)OC)C1c1cccs1 ?
TNF death inh: 0.5; Runt-SMMHC FRET: 86.8*; Hck Nef HTS: 29.6; RanGTP-Imp inh: inconclusive; L929 necroptosis: -0.2; Runt-CBFb FRET: 23.7
